Calls of active or inactive are those of the source. The rule behind the calls is not given here.
How the values were obtained:
[1] = Antiproliferative activity against human SKBR3 cells after 72 hrs by MTS assay; assay type: functional, cell-based; conditions: SK-BR-3, 72 h
Summary of the method: (§1)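 IC50 values for growth inhibition were derived from assays run in triplicate. Values are mean ± standard deviation of at least two separate experiments.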

MCF7 = test: Antiproliferative activity against human MCF7 cells after 72 hrs by MTS assay; assay type: functional, cell-based; conditions: MCF7, 72 h; summary of the method: as §1
[2] = molecular target: Heat shock protein HSP 90-beta (Homo sapiens) (UniProt P08238); test: Inhibition of HSP90 in human MCF7 cells assessed as degradation of p-Akt after 24 hrs by Western blotting analysis; assay type: cell-based
Summary of the method: (§2)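 MCF-7 breast cancer cells were treated with compound at the concentrations shown, then lysed. Lysates were analysed by Western blot for the Hsp90-dependent clients Her2, Raf-1 and p-Akt, with actin as the Hsp90-independent control. Geldanamycin (0.5 μM) served as positive control and DMSO as negative control.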

[3] = molecular target: Heat shock protein HSP 90-beta (Homo sapiens) (UniProt P08238); test: Inhibition of HSP90 in human MCF7 cells assessed as degradation of Her-2 after 24 hrs by Western blotting analysis; assay type: cell-based; summary of the method: as §2
[4] = molecular target: Heat shock protein HSP 90-beta (Homo sapiens) (UniProt P08238); test: Inhibition of HSP90 in human MCF7 cells assessed as degradation of Raf-1 after 24 hrs by Western blotting analysis; assay type: cell-based; summary of the method: as §2
[5] = molecular target: Heat shock protein HSP 90-beta (Homo sapiens) (UniProt P08238); test: Inhibition of HSP90 in human MCF7 cells assessed as degradation of p-Akt at 1 to 10 uM after 24 hrs by Western blotting analysis; assay type: cell-based; summary of the method: as §2
[6] = molecular target: Heat shock protein HSP 90-beta (Homo sapiens) (UniProt P08238); test: Inhibition of HSP90 in human MCF7 cells assessed as degradation of Raf-1 at 1 to 10 uM after 24 hrs by Western blotting analysis; assay type: cell-based; summary of the method: as §2
[7] = molecular target: Heat shock protein HSP 90-beta (Homo sapiens) (UniProt P08238); test: Inhibition of HSP90 in human MCF7 cells assessed as degradation of Her-2 at 1 to 10 uM after 24 hrs by Western blotting analysis; assay type: cell-based; summary of the method: as §2

Sequence of Heat shock protein HSP 90-beta (Homo sapiens) (P08238 whole entry): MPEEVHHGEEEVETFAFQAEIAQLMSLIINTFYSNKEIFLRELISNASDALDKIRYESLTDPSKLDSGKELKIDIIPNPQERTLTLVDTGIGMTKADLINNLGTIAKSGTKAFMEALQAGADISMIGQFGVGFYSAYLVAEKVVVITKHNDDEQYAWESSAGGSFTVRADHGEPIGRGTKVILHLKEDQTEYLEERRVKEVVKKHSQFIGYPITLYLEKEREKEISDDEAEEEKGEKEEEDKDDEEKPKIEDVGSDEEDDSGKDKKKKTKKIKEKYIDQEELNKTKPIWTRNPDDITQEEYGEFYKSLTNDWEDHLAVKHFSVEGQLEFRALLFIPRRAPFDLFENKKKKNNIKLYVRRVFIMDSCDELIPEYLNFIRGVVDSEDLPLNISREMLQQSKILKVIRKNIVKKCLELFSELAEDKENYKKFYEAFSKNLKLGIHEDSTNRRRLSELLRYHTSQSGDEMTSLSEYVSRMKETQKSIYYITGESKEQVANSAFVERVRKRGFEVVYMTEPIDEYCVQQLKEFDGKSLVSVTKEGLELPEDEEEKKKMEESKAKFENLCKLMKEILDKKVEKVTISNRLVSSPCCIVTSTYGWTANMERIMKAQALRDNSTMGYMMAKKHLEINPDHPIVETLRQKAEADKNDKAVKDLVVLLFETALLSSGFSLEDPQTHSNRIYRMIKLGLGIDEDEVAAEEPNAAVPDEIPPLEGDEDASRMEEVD

Row | SMILES | IC50 [1] | IC50 (MCF7) | further results
1 | CO[C@@H]1[C@@H](OC(N)=O)[C@@H](O)[C@H](Oc2ccc3c(O)c(NC(=O)c4ccc(O)c(CC=C(C)C)c4)c(=O)oc3c2C)OC1(C)C [NOVOBIOCIN] | 700 µM | – | –
2 | Cc1ccc(C(=O)Nc2cccc(-c3ccc(OC4CCN(C)CC4)cc3)c2)cc1 | 5.27 µM | 3.92 µM | –
3 | CN1CCC(Oc2ccc(-c3cccc(NC(=O)c4ccc(Br)cc4)c3)cc2)CC1 | 1.94 µM | 0.88 µM | inhibition [2]: Dose-dependent effect; inhibition [3]: Dose-dependent effect; inhibition [4]: Dose-dependent effect
4 | CN1CCC(Oc2ccc(-c3cccc(NC(=O)c4ccc5ccccc5c4)c3)cc2)CC1 | 2.09 µM | 1.66 µM | –
5 | CN1CCC(Oc2ccc(-c3cccc(NC(=O)c4cc(Cl)cc(Cl)c4)c3)cc2)CC1 | 4.23 µM | 3.72 µM | –
6 | CN1CCC(Oc2ccc(-c3cccc(NC(=O)c4ccccc4Cl)c3)cc2)CC1 | 7.87 µM | 5.17 µM | –
7 | COc1cccc(C(=O)Nc2cccc(-c3ccc(OC4CCN(C)CC4)cc3)c2)c1 | 8.36 µM | 4.5 µM | –
8 | CN1CCC(Oc2ccc(-c3cccc(NC(=O)c4ccc(Cl)cc4)c3)cc2)CC1 | 3.63 µM | 2.23 µM | –
9 | CN1CCC(Oc2ccc(-c3cccc(NC(=O)c4cccc5ccccc45)c3)cc2)CC1 | 1.64 µM | 1.1 µM | –
10 | Cc1cccc(C(=O)Nc2cccc(-c3ccc(OC4CCN(C)CC4)cc3)c2)c1 | 11.4 µM | 7.73 µM | –
11 | CC(=O)Oc1ccc(C(=O)Nc2cccc(-c3ccc(OC4CCN(C)CC4)cc3)c2)cc1CC=C(C)C | 3.65 µM | 1.45 µM | –
12 | CN1CCC(Oc2ccc(-c3cccc(NC(=O)c4cccc(Cl)c4)c3)cc2)CC1 | 4.29 µM | 2.11 µM | –
13 | CN1CCC(Oc2ccc(-c3cccc(NC(=O)c4ccc(Cl)c(Cl)c4)c3)cc2)CC1 | 2.24 µM | 2.17 µM | –
14 | COc1ccc(C(=O)Nc2cccc(-c3ccc(OC4CCN(C)CC4)cc3)c2)cc1 | 10.1 µM | 5.52 µM | –
15 | CN1CCC(Oc2ccc(-c3cccc(NC(=O)c4ccc(Cl)cc4Cl)c3)cc2)CC1 | 5.91 µM | 3.93 µM | –
16 | CC(C)=CCc1cc(C(=O)Nc2cccc(-c3ccc(OC4CCN(C)CC4)cc3)c2)ccc1O | 2.94 µM | 2.21 µM | inhibition [5]: Active; inhibition [6]: Active; inhibition [7]: Active
17 | CN1CCC(Oc2ccc(-c3cccc(NC(=O)c4ccccc4)c3)cc2)CC1 | 18.9 µM | 12 µM | –
18 | CN1CCC(Oc2ccc(-c3cccc(NC(=O)c4ccc(C(C)(C)C)cc4)c3)cc2)CC1 | 1.51 µM | 3.45 µM | –
19 | COc1cccc(-c2cc(C(=O)Nc3cccc(-c4ccc(OC5CCN(C)CC5)cc4)c3)ccc2OC)c1 | 3.47 µM | 2.71 µM | –
